These results are taken from ChEMBL document CHEMBL4138318, “Discovery of 5-Cyano-6-phenylpyrimidin Derivatives Containing an Acylurea Moiety as Orally Bioavailable Reversal Agents against P-Glycoprotein-Mediated Mutidrug Resistance” (J Med Chem, 2018).

Active and inactive are the calls of the source. The calls are words filed in the database; no cut-off is given here.

Data set [1] deals with T1, ATP-dependent translocase ABCB1 (Homo sapiens, UniProt P08183). As to the kind of experiment: Stimulation of human ABCB1 ATPase activity expressed in high-five insect cell membrane vesicles assessed as compound concentration required for 50% stimulation by colorimetric analysis. The note with it: read-out: Activity. Put shortly: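 Vanadate-sensitive ABCB1 ATPase activity in High Five insect cell membrane vesicles, measured with a commercial ATPase kit under a modified protocol; compound tested across 0-40 µM; maximal fold stimulation and concentration giving 50% stimulation derived.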
T1 sequence (P08183 whole entry): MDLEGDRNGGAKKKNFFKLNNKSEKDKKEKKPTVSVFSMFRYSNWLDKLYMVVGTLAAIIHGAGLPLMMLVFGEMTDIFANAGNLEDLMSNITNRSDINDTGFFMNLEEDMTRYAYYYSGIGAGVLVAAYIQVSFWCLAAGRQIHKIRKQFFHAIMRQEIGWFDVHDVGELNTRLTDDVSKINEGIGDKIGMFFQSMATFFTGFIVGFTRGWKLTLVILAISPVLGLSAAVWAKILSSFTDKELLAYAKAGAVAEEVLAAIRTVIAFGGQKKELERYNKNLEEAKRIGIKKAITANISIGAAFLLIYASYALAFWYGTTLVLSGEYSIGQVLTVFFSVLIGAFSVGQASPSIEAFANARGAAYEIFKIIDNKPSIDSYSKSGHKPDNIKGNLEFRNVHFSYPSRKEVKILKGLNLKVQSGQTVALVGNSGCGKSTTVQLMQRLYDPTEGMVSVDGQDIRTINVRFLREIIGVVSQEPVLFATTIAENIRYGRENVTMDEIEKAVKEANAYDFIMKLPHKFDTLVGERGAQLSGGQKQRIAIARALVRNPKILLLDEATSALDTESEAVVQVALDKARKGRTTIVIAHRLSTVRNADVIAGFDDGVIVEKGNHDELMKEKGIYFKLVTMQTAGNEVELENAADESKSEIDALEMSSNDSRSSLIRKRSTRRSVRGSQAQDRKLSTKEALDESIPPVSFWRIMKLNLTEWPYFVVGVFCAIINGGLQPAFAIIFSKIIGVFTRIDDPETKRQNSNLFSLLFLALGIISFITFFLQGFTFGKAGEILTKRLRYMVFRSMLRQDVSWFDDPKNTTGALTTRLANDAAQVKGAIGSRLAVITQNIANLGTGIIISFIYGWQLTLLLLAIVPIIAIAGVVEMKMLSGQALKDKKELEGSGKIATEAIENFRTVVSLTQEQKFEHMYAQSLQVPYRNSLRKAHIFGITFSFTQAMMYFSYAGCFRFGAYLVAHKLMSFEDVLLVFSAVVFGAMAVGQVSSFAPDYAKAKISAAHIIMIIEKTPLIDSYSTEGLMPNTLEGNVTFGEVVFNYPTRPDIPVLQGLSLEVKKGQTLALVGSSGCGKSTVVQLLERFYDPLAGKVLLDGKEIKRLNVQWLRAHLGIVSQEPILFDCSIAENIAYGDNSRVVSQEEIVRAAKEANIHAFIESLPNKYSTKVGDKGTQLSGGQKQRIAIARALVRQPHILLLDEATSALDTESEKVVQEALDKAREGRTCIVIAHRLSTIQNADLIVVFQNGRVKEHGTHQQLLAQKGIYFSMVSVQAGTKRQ

The target of data set [2] is T1, ATP-dependent translocase ABCB1. As to the kind of experiment: Inhibition of ABCB1 in human SW620/AD300 cells assessed as intracellular accumulation of paclitaxel up to 4 uM treated at 2 hrs post paclitaxel treatment for 30 mins in paclitaxel free medium by HPLC analysis. The class given is cell-based. The note with it: 0.5 h. The procedure, abridged:
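Equal numbers of SW620/AD300 cells loaded with 6 µg/mL paclitaxel 2 h, then held in paclitaxel-free medium with or without compound 30 min at 37℃; cells harvested, disrupted by ultrasound, extracted with ethyl acetate and paclitaxel quantified by HPLC.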

Data set [3] deals with T2, Multidrug resistance-associated protein 1 (Homo sapiens, UniProt P33527). Briefly: Inhibition of ABCC1 in human KB-CV60 cells assessed as potentiation of vincristine-induced cytotoxicity by measuring fold reduction in vincristine IC50 at 1 uM preincubated for 4 hrs followed by vincristine addition measured after 72 hrs by MTT assay. The class given is cell-based. Put shortly: (§1)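 KB-CV60 and HEK293/ABCC1 cells (transfected line kept in 2 mg/mL G418) given graded vincristine with or without modulator for 72 h; MK571 25 µM reference; viability by MTT read at 490 nm. IC50 from three independent repeats, mean ± SD; reversal fold = vincristine IC50 ratio without/with modulator.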
T2 sequence (P33527 whole entry): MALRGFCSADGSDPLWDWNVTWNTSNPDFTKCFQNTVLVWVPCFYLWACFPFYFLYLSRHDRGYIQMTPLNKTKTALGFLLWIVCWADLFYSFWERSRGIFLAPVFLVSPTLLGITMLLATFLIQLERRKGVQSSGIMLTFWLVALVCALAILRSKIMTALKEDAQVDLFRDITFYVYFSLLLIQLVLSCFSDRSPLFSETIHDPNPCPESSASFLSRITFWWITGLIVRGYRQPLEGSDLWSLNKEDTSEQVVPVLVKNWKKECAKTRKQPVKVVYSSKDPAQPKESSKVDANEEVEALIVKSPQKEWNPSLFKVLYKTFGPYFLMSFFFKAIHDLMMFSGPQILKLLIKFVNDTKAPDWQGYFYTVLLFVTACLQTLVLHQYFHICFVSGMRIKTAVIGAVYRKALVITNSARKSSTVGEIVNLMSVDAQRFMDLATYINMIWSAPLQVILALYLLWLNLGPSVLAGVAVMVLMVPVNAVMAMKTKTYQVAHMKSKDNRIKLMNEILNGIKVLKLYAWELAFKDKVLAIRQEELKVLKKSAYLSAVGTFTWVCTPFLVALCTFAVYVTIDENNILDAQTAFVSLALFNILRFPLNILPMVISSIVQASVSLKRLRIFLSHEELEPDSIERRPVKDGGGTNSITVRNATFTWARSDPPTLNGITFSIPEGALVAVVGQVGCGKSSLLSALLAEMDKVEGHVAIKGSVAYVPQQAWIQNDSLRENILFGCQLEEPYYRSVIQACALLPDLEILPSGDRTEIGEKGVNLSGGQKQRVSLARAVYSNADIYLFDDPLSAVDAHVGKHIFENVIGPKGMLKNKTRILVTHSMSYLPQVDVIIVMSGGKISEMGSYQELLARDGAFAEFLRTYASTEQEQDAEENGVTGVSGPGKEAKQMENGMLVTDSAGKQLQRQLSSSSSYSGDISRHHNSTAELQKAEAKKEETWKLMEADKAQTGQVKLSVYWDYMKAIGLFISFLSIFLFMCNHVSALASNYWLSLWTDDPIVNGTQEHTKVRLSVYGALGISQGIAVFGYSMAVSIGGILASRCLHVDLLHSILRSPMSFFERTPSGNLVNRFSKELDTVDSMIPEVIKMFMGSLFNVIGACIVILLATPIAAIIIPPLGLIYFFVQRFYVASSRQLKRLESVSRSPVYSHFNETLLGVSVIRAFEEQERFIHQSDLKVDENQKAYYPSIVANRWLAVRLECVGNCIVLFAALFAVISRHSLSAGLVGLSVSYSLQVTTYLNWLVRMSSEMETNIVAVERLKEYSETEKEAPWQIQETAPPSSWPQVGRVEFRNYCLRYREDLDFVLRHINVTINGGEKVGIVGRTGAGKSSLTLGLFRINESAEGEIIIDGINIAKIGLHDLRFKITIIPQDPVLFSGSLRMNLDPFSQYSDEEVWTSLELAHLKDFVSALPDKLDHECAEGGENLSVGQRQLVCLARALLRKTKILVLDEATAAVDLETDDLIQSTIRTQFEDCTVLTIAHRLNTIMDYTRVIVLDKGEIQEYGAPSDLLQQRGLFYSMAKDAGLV

For another data set, the system named is Mus musculus. Briefly: Toxicity in nude BALB/c mouse xenografted with ABCB1 overexpressing human SW620/AD300 cells assessed as change in body weight at 20 mg/kg/day, po cotreated with 5 mg/kg, ip paclitaxel measured after 21 days. The class given is organism-based. The note with it: in vivo, 504 h. The procedure, abridged:
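Female BALB/c nude mice (18-20 g, 5-6 weeks) bearing SW620/AD300 xenografts; grouping once tumours reached 100 mm3: saline vehicle […] ip, paclitaxel 5 mg/kg every 3 days ip, test agent 20 mg/kg/day orally, or the combination. Body weight and tumour volume recorded every 2 days over 21 days; tumours excised and weighed at end.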
Background: Xenograft models place foreign cells or tissue in a host animal.

The target of data set [4] is T2, Multidrug resistance-associated protein 1. Briefly: Inhibition of ABCC1 (unknown origin) expressed in HEK293 cells assessed as potentiation of vincristine-induced cytotoxicity by measuring fold reduction in vincristine IC50 at 1 uM preincubated for 4 hrs followed by vincristine addition measured after 72 hrs by MTT assay. Format: cell-based. Put shortly:
as §1
For orientation: Formazan colour is commonly taken as a measure of viable cells.

For data set [5] the target is unchanged. As to the kind of experiment: Binding affinity at ABCC1 in human SW620/AD300 cells assessed as thermal stabilization preincubated for 30 mins followed by incubation 40 to 61 degC for 3 mins by CETSA. Format: cell-based. The note with it: 0.05 h. The procedure, abridged:
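SW620/AD300 cells lysed by three liquid-nitrogen freeze-thaw cycles; ultracentrifuged supernatant split into compound-treated and solvent-control portions, incubated 30 min at 37℃, aliquoted and heated 3 min at 40, 43, 46, 49, 52, 55, 58 or 61℃; remaining ABCB1 or ABCC1 detected by western blotting.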

Another data set deals with SW620/AD300. Briefly: Effect on ABCB1 expression in human SW620/AD300 cells up to 4 uM after 48 hrs by Western blot analysis. The class given is functional, cell-based. The procedure, abridged: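 SW620/AD300 cells exposed to compound at 0, 1, 2 or 4 µM for 48 h, lysed, ultracentrifuged, protein quantified by BCA; equal protein run on SDS-PAGE, wet-transferred to nitrocellulose, primary antibody overnight at 4℃, secondary 2 h at room temperature, enhanced chemiluminescence detection; GAPDH as loading control.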
On the technique in general: In western blotting, separated proteins are transferred to a membrane and probed.

Regarding `COc1cc(-c2nc(SCC(=O)NC(=O)Nc3ccccn3)nc(Nc3cccc(Cl)c3)c2C#N)cc(OC)c1OC`, the EC50 in data set [1] is 970 nM. Moreover, the “inhibition (INH)” value in data set [2] was “Active”. Besides, the “fold change (FC)” value in data set [3] turned out to be 1.13; in data set [4], 1.14. Moreover, the Activity result was “Non-Toxic” in the data set with Mus musculus and “Not Active” in data set [5]. Moreover, in the data set on SW620/AD300, the result was inactive.
